Drawing on ChEMBL document CHEMBL1629450, “Design, synthesis, and evaluation of dibenzo[c,h][1,6]naphthyridines as topoisomerase I inhibitors and potential anticancer agents” (J Med Chem, 2010), this text covers GI50, inhibition and solubility for eight compounds.

For data set [1], the system named is IGROV-1. As to the kind of experiment: Antiproliferative activity against human IGROV1 cells after 48 hrs by SRB assay. The following applies: IGROV-1, 48 h. Format: functional. (In general: Sulforhodamine B stains cellular protein and so reports cell mass.)
For data set [2], the system named is HCT-116. As to the kind of experiment: Antiproliferative activity against human HCT116 cells after 48 hrs by SRB assay. Format: functional. As to conditions: HCT-116, 48 h.
In data set [3] the test system is SN12C. Put plainly: Antiproliferative activity against human SN12C cells after 48 hrs by SRB assay. It is filed as functional.
The subject of data set [4] is UACC-62. Put plainly: Antiproliferative activity against human UACC62 cells after 48 hrs by SRB assay. Format: functional. The following applies: UACC-62, 48 h.
The subject of data set [5] is DU-145. As to the kind of experiment: Antiproliferative activity against human DU145 cells after 48 hrs by SRB assay. It is filed as functional. As to conditions: DU-145, 48 h.
The subject of data set [6] is SF-539. Put plainly: Antiproliferative activity against human SF539 cells after 48 hrs by SRB assay. It is filed as functional. The following applies: SF-539, 48 h.
Data set [7] can be described thus: Antiproliferative activity against human OVACR3 cells after 48 hrs by SRB assay. It is filed as functional. As to conditions: OVACR3, 48 h.
For data set [8], the target named is T1, DNA topoisomerase 1 (Homo sapiens) (UniProt P11387).
T1 sequence (whole entry): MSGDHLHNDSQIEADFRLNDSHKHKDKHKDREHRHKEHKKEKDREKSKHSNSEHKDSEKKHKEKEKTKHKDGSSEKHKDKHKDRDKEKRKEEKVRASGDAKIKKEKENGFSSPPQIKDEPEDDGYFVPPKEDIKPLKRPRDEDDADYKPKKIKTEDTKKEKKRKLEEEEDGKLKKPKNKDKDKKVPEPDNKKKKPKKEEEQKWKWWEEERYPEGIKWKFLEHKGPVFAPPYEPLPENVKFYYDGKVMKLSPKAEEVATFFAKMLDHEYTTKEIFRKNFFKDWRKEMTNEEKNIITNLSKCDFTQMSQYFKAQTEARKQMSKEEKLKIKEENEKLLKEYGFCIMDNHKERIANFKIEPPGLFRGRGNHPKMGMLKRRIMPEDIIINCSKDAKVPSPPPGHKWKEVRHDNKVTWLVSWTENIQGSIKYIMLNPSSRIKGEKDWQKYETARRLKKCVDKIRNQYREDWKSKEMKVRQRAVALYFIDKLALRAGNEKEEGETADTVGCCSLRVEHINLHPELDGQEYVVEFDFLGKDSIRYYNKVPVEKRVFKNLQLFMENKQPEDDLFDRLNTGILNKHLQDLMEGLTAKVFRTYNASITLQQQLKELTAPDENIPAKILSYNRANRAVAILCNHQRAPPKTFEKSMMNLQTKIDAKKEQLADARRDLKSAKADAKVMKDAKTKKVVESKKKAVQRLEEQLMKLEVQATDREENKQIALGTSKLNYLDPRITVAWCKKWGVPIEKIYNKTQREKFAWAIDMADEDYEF
Put plainly: Inhibition of human topoisomerase 1 assessed as induction of DNA cleavage at base-pair 119 using 161 base-pair fragment form pBluescript SK(-) phagemid DNA substrate by DNA cleavage assay. The method in brief: (§1)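 Baculovirus-purified human recombinant Top1 with 161 bp PvuII/HindIII fragment of pBluescript SK(-), 3'-end labeled at HindIII site with [α-32P]-dGTP by Klenow fill-in (~50 000 dpm/reaction). Incubated with drug, four 10-fold dilutions from 100 μM, 30 min at 22 °C. Stopped with 0.5% SDS (final), resolved on denaturing 16% polyacrylamide/7 M urea gels. Cleavage scored semiquantitatively.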

For data set [9], the system named is K562. As to the kind of experiment: Antiproliferative activity against human K562 cells after 48 hrs by SRB assay. It is filed as functional. As to conditions: K562, 48 h.
For data set [10], the target named is T1, DNA topoisomerase 1 (Homo sapiens). As to the kind of experiment: Inhibition of human topoisomerase 1 assessed as induction of DNA cleavage at base-pair 97 using 161 base-pair fragment form pBluescript SK(-) phagemid DNA substrate by DNA cleavage assay. The method in brief:
as §1

Data set [11] can be described thus: Antiproliferative activity against human RPMI18226 cells after 48 hrs by SRB assay. It is filed as functional. As to conditions: RPMI18226, 48 h.
Data set [12] relates to HOP-62. As to the kind of experiment: Antiproliferative activity against human HOP62 cells after 48 hrs by SRB assay. The following applies: HOP-62, 48 h. Format: functional.
For data set [13], the system named is MCF7. As to the kind of experiment: Antiproliferative activity against human MCF7 cells after 48 hrs by SRB assay. As to conditions: MCF7, 48 h. Format: functional.
The test system of data set [14] is COLO 205. Put plainly: Antiproliferative activity against human COLO205 cells after 48 hrs by SRB assay. Format: functional. The following applies: COLO 205, 48 h.
Data set [15] is described as follows: Solubility of the compound in chloroform solvent. It is filed as physicochemical.
The subject of data set [16] is UO-31. Put plainly: Antiproliferative activity against human UO31 cells after 48 hrs by SRB assay. It is filed as functional. As to conditions: UO-31, 48 h.
For data set [17], the target named is T1, DNA topoisomerase 1 (Homo sapiens). As to the kind of experiment: Inhibition of human topoisomerase 1 assessed as induction of DNA damage using 161 base-pair fragment form pBluescript SK(-) phagemid DNA substrate by DNA cleavage assay. In a few lines:
as §1

Data set [18] in a line: Solubility of the compound in methanol solvent. It is filed as physicochemical.
Data set [19] in a line: Solubility of the compound in dimethyl sulfoxide solvent. It is filed as physicochemical.

Calls of active or inactive are those of the source. No cut-off for these calls is given here. Some results are limits rather than exact numbers.

Usually GI50 stands for the concentration giving 50% growth inhibition. A high value points to less potent growth inhibition. Regarding `COc1cc2c(=O)n(CCCN3CCOCC3)c3c4ccccc4nc(Cl)c3c2cc1OC`, the GI50 in [1] stood at 0.03 µM; in data set [2] it was 4.16 µM; in data set [3], 13.2 µM; in data set [4], 6.8 µM; in data set [5] it was 10.5 µM; in [6], 12.3 µM. Further, the GI50 in data set [7] was determined as 6.3 µM; in data set [9], 0.2 µM; in [11], 0.1 µM; in data set [12], 4.7 µM; in data set [13], 0.4 µM; in data set [14], 0.33 µM. The GI50 in [16] worked out at 0.02 µM. Also, the inhibition entry in data set [8], in data set [10] and in [17] was “Active” throughout. The solubility result in data set [15], in data set [18] and in data set [19] was “soluble” in each case.
As for `COc1cc2c(OC)nc3c4ccccc4nc(OC)c3c2cc1OC`, in data set [17], the inhibition result is “inactive”.
Turning to `COc1cc2c(=O)n(CCCO)c3c4ccccc4[nH]c(=O)c3c2cc1OC`, the inhibition result in data set [17] is “inactive”.
In the case of `COc1cc2c(Cl)nc3c4ccccc4nc(Cl)c3c2cc1OC`, the inhibition entry in [17] was “inactive”.
On to `COc1cc2c3c(n(C)c(=O)c2cc1OC)-c1cc2c(cc1C3=O)OCO2`, for which the GI50 in data set [1] came out at 0.01 µM; in [2], 11.5 µM; in data set [3] it was 25.7 µM; in data set [4], 0.6 µM; in data set [5] it was 4.8 µM; in [6], 1.7 µM. Further, the GI50 was 22.4 µM in [7]; 6 µM in data set [9]; greater than 100 µM in data set [11]; 2.8 µM in data set [12]; 1.9 µM in data set [13]; greater than 100 µM in data set [14]. Also, the GI50 in data set [16] was 1.7 µM.
Consider `COc1cc2c(=O)n(C)c3c4ccccc4nc(Cl)c3c2cc1OC`, for which the inhibition result in [10] and in data set [17] was “Active” throughout. Also, the solubility entry in [15], in [18] and in [19] was “soluble” each time.
With `C=CCn1c(=O)c2cc(OC)c(OC)cc2c2c(=O)[nH]c3ccccc3c21`, the inhibition entry in [17] was “inactive”.
In the case of `COc1cc2c(=O)n(C)c3c4ccccc4[nH]c(=O)c3c2cc1OC`, in [17], the inhibition result is “inactive”.
